Results reported in article PMC3325328 (Journal of Medicinal Chemistry, 2012).

Assays:
human TLR2 [1] = molecular target: T1, human TLR2 (Homo sapiens, UniProt O60603); assay: human TLR2-specific NF-κB reporter gene assay; assay type: cell-based; details: for absolute magnitude of TLR2-induced NF-κB activation (in words): Fig. 1
Procedure, shortened: (§1)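 HEK-Blue reporter cells with NF-κB-driven secreted alkaline phosphatase (sAP) were plated at ~10⁵ cells/mL and grown to confluency. They were then stimulated for 12 h with serially diluted test compound. Extracellular sAP in the supernatant was read spectrophotometrically at 620 nm using an alkaline phosphatase-specific chromogen in the detection medium. Samples were run in quadruplicate, with means and standard deviations shown.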

murine TLR2 = murine TLR2 (Mus musculus, UniProt Q9QUN7); assay: murine TLR2-specific NF-κB reporter gene assay; assay type: cell-based; details: for mTLR2-agonistic activity (in words): murine TLR2 reporter gene assay
Procedure, shortened: as §1

human TLR2 [2] = molecular target: T1, human TLR2; details: cited from earlier work

T1 sequence (O60603 21-784): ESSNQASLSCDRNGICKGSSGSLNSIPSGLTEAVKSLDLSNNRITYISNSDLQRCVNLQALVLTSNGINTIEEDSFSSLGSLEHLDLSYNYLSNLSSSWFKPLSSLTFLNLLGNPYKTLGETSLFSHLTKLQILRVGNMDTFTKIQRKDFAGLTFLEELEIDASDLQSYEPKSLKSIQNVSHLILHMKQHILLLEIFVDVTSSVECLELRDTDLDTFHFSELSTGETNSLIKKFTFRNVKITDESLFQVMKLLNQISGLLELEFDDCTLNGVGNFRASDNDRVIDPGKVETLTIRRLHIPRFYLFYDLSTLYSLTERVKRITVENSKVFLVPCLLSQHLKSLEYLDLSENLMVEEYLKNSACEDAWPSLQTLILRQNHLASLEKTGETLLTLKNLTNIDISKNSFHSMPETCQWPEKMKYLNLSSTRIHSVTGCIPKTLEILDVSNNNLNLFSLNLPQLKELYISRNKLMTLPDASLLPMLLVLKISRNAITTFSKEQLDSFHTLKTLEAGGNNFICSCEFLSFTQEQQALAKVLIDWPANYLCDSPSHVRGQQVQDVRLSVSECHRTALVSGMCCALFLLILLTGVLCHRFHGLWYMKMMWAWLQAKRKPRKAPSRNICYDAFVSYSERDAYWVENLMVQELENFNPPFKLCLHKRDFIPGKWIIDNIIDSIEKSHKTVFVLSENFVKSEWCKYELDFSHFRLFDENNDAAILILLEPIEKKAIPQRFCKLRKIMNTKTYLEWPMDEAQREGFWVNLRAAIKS
Chain of murine TLR2 (Q9QUN7 25-784): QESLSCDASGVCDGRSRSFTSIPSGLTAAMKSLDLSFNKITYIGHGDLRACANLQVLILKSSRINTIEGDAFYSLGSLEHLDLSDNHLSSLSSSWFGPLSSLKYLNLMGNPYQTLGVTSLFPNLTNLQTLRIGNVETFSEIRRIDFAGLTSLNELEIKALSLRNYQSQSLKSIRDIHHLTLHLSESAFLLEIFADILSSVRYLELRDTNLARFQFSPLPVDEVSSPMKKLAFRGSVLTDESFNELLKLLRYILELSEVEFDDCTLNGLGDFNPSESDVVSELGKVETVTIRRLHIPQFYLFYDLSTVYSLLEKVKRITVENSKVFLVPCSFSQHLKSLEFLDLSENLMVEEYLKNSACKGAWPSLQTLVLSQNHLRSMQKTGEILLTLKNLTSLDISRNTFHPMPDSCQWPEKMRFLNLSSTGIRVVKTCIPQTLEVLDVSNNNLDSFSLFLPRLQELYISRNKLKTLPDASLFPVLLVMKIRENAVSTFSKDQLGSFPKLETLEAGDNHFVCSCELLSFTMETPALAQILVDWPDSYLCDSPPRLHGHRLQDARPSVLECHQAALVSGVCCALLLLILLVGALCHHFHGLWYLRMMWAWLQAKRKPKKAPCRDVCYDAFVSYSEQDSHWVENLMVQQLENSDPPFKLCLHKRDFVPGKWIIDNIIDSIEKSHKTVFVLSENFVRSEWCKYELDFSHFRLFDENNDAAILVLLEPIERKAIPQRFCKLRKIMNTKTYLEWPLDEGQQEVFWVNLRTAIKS

SMILES | hTLR2-agonistic activity (in words) (human TLR2 [1]) | further results
CCCCCCCCCCCCCCCC(=O)OCCCSC[C@H](NC(C)=O)C(=O)N[C@@H](CO)C(=O)OC [Compound 16, 3-(((R)-2-acetamido-3-(((S)-3-hydroxy-1-methoxy-1-oxopropan-2-yl)amino)-3-oxopropyl)thio)propyl palmitate] | active, albeit much weaker in potency than 11d | 
CCCCCCCCCCCCCCN(CCCCCCCCCCCCCC)CC(=O)OCCSC[C@H](N)C(=O)N[C@@H](CO)C(=O)OC [Compound 10a, (S)-methyl 2-((R)-2-amino-3-((2-(2-(ditetradecylamino)acetoxy)ethyl)thio)propanamido)-3-hydroxypropanoate] | completely inactive | 
CCCCCCCCCCCCCCCC(=O)OCCSC[C@H](NC(C)=O)C(=O)N[C@@H](CO)C(=O)OC [Compound 11d, 2-(((R)-2-acetamido-3-(((S)-3-hydroxy-1-methoxy-1-oxopropan-2-yl)amino)-3-oxopropyl)thio)ethyl palmitate] |  | absolute magnitude of TLR2-induced NF-κB activation (in words) (human TLR2 [1]): far greater
CCCCCCCCCCCCCCNCC(=O)OCCSC[C@H](N)C(=O)N[C@@H](CO)C(=O)OC [Compound 10b, (S)-methyl 2-((R)-2-amino-3-((2-(2-(tetradecylamino)acetoxy)ethyl)thio)propanamido)-3-hydroxypropanoate] | completely inactive | 
CCCCCCCCCCCCCCCC(=O)OCCSC[C@H](NC(=O)C(F)(F)F)C(=O)N[C@@H](CO)C(=O)OC [Compound 11h, 2-(((R)-3-(((S)-3-hydroxy-1-methoxy-1-oxopropan-2-yl)amino)-3-oxo-2-(2,2,2-trifluoroacetamido)propyl)thio)ethyl palmitate] |  | absolute magnitude of TLR2-induced NF-κB activation (in words) (human TLR2 [1]): low magnitude of NF-κB activation
CCCCCCCCCCCCCCCC(=O)OCCSC[C@H](N)C(=O)N[C@@H](CO)C(=O)OC [Compound 6d] |  | specificity for human versus murine TLR2 (in words) (murine TLR2; human and murine TLR2 reporter gene assays): exquisite specificity in activating human TLR2 (hTLR2), but not murine TLR2 (mTLR2); mTLR2-agonistic activity (in words) (murine TLR2): entirely inactive
COC(=O)[C@H](CO)NC(=O)[C@@H](N)CSCCOC(=O)c1ccc(-c2ccccc2)cc1 [Compound 6f, 2-(((R)-2-amino-3-(((S)-3-hydroxy-1-methoxy-1-oxopropan-2-yl)amino)-3-oxopropyl)thio)ethyl [1,1'-biphenyl]-4-carboxylate] | complete absence of activity | 
CCCCCCCCCCCCCCCCCC(=O)OCCSC[C@H](N)C(=O)N[C@@H](CO)C(=O)OC [Compound 6e, 2-(((R)-2-amino-3-(((S)-3-hydroxy-1-methoxy-1-oxopropan-2-yl)amino)-3-oxopropyl)thio)ethyl stearate] |  | mTLR2-agonistic activity (in words) (murine TLR2): entirely inactive
CCCCCCCCCCCCCCCC(=O)N[C@@H](CSCCOC(=O)CCCCCCCCCCCCCCC)C(=O)N[C@@H](CO)C(=O)OC [Compound 11g, 2-(((R)-3-(((S)-3-hydroxy-1-methoxy-1-oxopropan-2-yl)amino)-3-oxo-2-palmitamidopropyl)thio)ethyl palmitate] | complete loss of activity | 
CCCCCCCCCCCCCCCC(=O)OCCCSC[C@H](N)C(=O)N[C@@H](CO)C(=O)OC [Compound 15, 3-((R)-2-amino-3-((S)-3-hydroxy-1-methoxy-1-oxopropan-2-ylamino)-3-oxopropylthio)propyl palmitate] |  | TLR2-agonistic activity (in words), previously identified (human TLR2 [2]): inactive
CCCCCCCCCCCCCCCC(=O)OCCSC[C@H](N)C(=O)N[C@@H](COC(C)=O)C(=O)OC [Compound 14a, 2-(((R)-3-(((S)-3-acetoxy-1-methoxy-1-oxopropan-2-yl)amino)-2-amino-3-oxopropyl)thio)ethyl palmitate] | virtually indistinguishable from that of 6d | 
COC(=O)[C@H](CO)NC(=O)[C@@H](N)CSCCOC(=O)c1cccc(-c2ccccc2)c1 [Compound 6g, 2-(((R)-2-amino-3-(((S)-3-hydroxy-1-methoxy-1-oxopropan-2-yl)amino)-3-oxopropyl)thio)ethyl [1,1'-biphenyl]-3-carboxylate] | complete absence of activity | 
